The source made the active and inactive calls. The rule behind the calls is not given here.
Experiments:
Neutrophil elastase = target: T1, Neutrophil elastase (Homo sapiens, UniProt P08246); test: Inhibition of human neutrophil elastase using N-methylsuccinyl-Ala-Ala-Pro-Val-7-amino-4-methylcoumarin as substrate measured every 30 seconds for 10 mins by fluorescence microplate reader analysis
T1 sequence (P08246 whole entry): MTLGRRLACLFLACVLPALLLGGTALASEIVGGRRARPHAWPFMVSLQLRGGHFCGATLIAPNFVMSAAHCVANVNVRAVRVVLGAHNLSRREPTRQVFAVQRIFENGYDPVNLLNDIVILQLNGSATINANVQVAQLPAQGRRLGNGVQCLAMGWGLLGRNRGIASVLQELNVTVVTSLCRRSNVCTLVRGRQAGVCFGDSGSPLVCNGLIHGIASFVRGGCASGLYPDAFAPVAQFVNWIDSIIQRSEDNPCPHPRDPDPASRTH

Chymotrypsinogen B = Chymotrypsinogen B (Homo sapiens, UniProt P17538); test: Inhibition of human pancreatic chymotrypsin using Suc-Ala-Ala-Pro-7-amino-4-methylcoumarin as substrate by fluorescence microplate reader analysis
Plasma kallikrein [1] = target: T2, Plasma kallikrein (Homo sapiens, UniProt P03952); test: Inhibition of human plasma kallikrein using benzyloxycarbonyl-Phe-Arg-7-amino-4-methylcoumarin as substrate at 50 uM by fluorescence microplate reader analysis
[2] = target: Cathepsin D (Homo sapiens) (UniProt P07339); test: Inhibition of human spleen cathepsin D using MOCAc-Gly-Lys-Pro-Ile-Leu-Phe-Phe-Arg-Leu-Lys (Dnp)-D-Arg-NH2 as substrate at 50 uM by fluorescence microplate reader analysis
Outline: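 Cathepsin D from human spleen, 0.1 U/mL, in 0.1 M sodium acetate pH 5.0 with 5 μM MOCAc peptide substrate, 25 °C. Highest compound concentration tested 50 μM.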

[3] = Half life in phosphate buffer at pH 7.3; type: physicochemical
[4] = target: T3, Urokinase-type plasminogen activator (Homo sapiens, UniProt P00749); test: Inhibition of human urokinase using benzyloxycarbonyl-Gly-Gly-Arg-7-amino-4-methylcoumarin as substrate by fluorescence microplate reader analysis
Prothrombin = Prothrombin (Homo sapiens, UniProt P00734); test: Inhibition of human plasma thrombin using benzonyl-Phe-Val-Arg-7-amino-4-methylcoumarin as substrate by fluorescence microplate reader analysis
[5] = target: T4, Neutrophil elastase (Homo sapiens) (UniProt P08246); test: Inhibition of human neutrophil elastase using N-methylsuccinyl-Ala-Ala-Pro-Val-7-amino-4-methylcoumarin as substrate at 5 uM after 4 hrs by fluorescence microplate reader analysis
T4 sequence (whole entry): T1 sequence (P08246 whole entry)

[6] = target: T4, Neutrophil elastase (Homo sapiens); test: Reversible inhibition of human neutrophil elastase using N-methylsuccinyl-Ala-Ala-Pro-Val-7-amino-4-methylcoumarin as substrate at 5 uM after 1 to 2 hrs by fluorescence microplate reader analysis
[7] = target: T4, Neutrophil elastase (Homo sapiens); test: Inhibition of human neutrophil elastase using N-methylsuccinyl-Ala-Ala-Pro-Val-7-amino-4-methylcoumarin as substrate at 50 uM measured every 30 seconds for 10 mins by fluorescence microplate reader analysis
Plasma kallikrein [8] = target: T2, Plasma kallikrein; test: Inhibition of human plasma kallikrein using benzyloxycarbonyl-Phe-Arg-7-amino-4-methylcoumarin as substrate by fluorescence microplate reader analysis
[9] = target: T4, Neutrophil elastase (Homo sapiens); test: Inhibition of human neutrophil elastase using N-methylsuccinyl-Ala-Ala-Pro-Val-7-amino-4-methylcoumarin as substrate at 5 uM after 5 hrs by fluorescence microplate reader analysis
[10] = target: T4, Neutrophil elastase (Homo sapiens); test: Competitive inhibition of human neutrophil elastase using N-methylsuccinyl-Ala-Ala-Pro-Val-7-amino-4-methylcoumarin as substrate by Lineweaver-Burk plot analysis
[11] = target: T3, Urokinase-type plasminogen activator; test: Inhibition of human urokinase using benzyloxycarbonyl-Gly-Gly-Arg-7-amino-4-methylcoumarin as substrate at 50 uM by fluorescence microplate reader analysis

T2 sequence (P03952 20-390 limits assumed): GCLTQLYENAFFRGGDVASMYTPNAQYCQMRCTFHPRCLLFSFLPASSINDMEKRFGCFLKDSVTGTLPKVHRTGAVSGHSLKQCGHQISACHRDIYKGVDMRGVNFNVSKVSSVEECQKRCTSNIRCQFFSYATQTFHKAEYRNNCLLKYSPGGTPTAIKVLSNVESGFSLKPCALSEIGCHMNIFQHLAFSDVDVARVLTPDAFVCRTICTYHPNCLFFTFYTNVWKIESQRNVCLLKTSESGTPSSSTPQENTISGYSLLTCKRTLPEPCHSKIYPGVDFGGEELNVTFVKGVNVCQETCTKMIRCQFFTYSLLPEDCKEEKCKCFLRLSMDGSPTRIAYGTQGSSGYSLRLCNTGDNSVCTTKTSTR
T2 sequence (P03952 391-638 limits assumed): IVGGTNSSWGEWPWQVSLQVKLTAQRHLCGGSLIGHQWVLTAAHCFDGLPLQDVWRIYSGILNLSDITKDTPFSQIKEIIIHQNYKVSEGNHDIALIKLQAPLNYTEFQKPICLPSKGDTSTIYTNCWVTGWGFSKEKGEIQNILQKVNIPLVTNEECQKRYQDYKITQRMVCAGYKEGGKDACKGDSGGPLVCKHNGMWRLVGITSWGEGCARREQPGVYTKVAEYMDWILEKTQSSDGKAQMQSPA
Chymotrypsinogen B, sequence (P17538 34-164 limits assumed, other chains not shown): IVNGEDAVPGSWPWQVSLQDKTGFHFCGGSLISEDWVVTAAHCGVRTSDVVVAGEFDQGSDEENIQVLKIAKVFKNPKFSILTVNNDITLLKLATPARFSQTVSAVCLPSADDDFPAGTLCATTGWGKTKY
Chymotrypsinogen B, sequence (P17538 167-263 limits assumed, other chains not shown): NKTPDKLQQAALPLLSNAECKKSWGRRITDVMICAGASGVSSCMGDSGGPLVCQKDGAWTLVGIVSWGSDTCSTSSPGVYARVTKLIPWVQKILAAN
Cathepsin D (Homo sapiens), sequence (P07339 65-162 limits assumed): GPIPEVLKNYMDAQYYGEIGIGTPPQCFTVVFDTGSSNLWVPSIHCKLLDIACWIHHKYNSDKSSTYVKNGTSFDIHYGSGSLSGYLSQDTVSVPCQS
Cathepsin D (Homo sapiens), sequence (P07339 169-412 limits assumed): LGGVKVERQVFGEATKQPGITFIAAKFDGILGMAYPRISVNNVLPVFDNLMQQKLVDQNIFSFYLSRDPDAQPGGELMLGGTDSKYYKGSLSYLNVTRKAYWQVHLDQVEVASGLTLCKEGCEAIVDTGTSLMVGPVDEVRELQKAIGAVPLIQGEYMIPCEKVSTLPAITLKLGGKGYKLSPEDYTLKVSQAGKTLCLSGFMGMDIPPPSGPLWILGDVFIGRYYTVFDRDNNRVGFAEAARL

| IC50 (Neutrophil elastase) [nM] | IC50 (Chymotrypsinogen B) [nM] | inhibition (Plasma kallikrein [1]) | IC50 [4] [nM] | IC50 (Prothrombin) [nM] | SMILES | other results |
| --- | --- | --- | --- | --- | --- | --- |
| 140 | – | – | – | – | CCOC(=O)c1nn(C(=O)c2cccc(C)c2)c2ccc(OC)cc12 | – |
| 30 | – | inactive | 13700 | 310 | CCOC(=O)c1nn(C(=O)c2cccc(C)c2)c2ccc(NC(C)=O)cc12 | inhibition [5]: Active; inhibition [2]: inactive; t1/2 [3]: 78.8 min |
| 110 | – | – | – | – | CCOC(=O)c1nn(C(=O)c2cccc(C)c2)c2ccc(OC(F)(F)F)cc12 | – |
| – | 40 | inactive | 1500 | 480 | CCOC(=O)c1nn(C(=O)c2cccc(C)c2)c2ccc([N+](=O)[O-])cc12 | – |
| 140 | – | – | – | – | CCOC(=O)c1nn(C(=O)c2cccc(C)c2)c2ccc(N(C)C)cc12 | – |
| 80 | – | inactive | – | – | COC(=O)c1nn(C(=O)c2cccc(C)c2)c2ccc(Br)cc12 | – |
| – | 21 | inactive | 480 | 82 | CCOC(=O)c1nn(C(=O)c2cccc(OC)c2)c2ccc([N+](=O)[O-])cc12 | – |
| 50 | – | – | – | – | CCCC(=O)Nc1ccc2c(c1)c(C(=O)OCC)nn2C(=O)c1cccc(C)c1 | – |
| – | 140 | inactive | 14800 | 39 | CCOC(=O)c1nn(C(=O)c2cccc(C)c2)c2ccc(NC(=O)CC)cc12 | – |
| 80 | – | – | – | – | CCOC(=O)c1nn(C(=O)c2ccccc2)c2ccc(OC)cc12 | – |

Continued, molecule first:

| SMILES | IC50 (Neutrophil elastase) [nM] | IC50 (Chymotrypsinogen B) [nM] | inhibition (Plasma kallikrein [1]) | IC50 [4] [nM] | IC50 (Prothrombin) [nM] | other results |
| --- | --- | --- | --- | --- | --- | --- |
| COC(=O)c1nn(C(=O)c2cccc(C)c2)c2cc([N+](=O)[O-])ccc12 | 20 | 38 | inactive | 310 | 640 | inhibition [2]: inactive; t1/2 [3]: 41.5 min |
| COC(=O)c1nn(C(=O)c2ccsc2)c2ccc([N+](=O)[O-])cc12 | 50 | – | – | – | – | – |
| CCOC(=O)c1nn(C(=O)c2ccsc2)c2ccc([N+](=O)[O-])cc12 | 30 | 46 | inactive | 25300 | 370 | inhibition [6]: Active; inhibition [2]: inactive; t1/2 [3]: 32.8 min |
| COC(=O)c1nn(C(=O)c2cccc(C)c2)c2ccc([N+](=O)[O-])cc12 | – | – | inactive | 440 | 1100 | inhibition [5]: Active; inhibition [2]: inactive; t1/2 [3]: 47.8 min |
| Cc1cccc(C(=O)n2nc(C#N)c3ccccc32)c1 | – | 66 | inactive | 6600 | 1900 | – |
| COC(=O)c1nn(C(=O)c2cccc(OC)c2)c2ccc(Br)cc12 | – | – | inactive | – | – | – |
| COC(=O)c1nn(C(=O)c2cccc(C)c2)c2c([N+](=O)[O-])cccc12 | – | – | – | – | – | inhibition [7]: inactive |
| COC(=O)c1nn(C(=O)c2ccsc2)c2ccc(Br)cc12 | 160 | – | – | – | – | – |
| COC(=O)c1nn(C(=O)c2ccccc2)c2ccc([N+](=O)[O-])cc12 | 30 | 31 | – | 620 | 830 | inhibition [6]: Active; IC50 (Plasma kallikrein [8]): 11200 nM; inhibition [2]: inactive; t1/2 [3]: 37.9 min |
| CCOC(=O)c1nn(C(=O)c2ccccc2)c2ccc([N+](=O)[O-])cc12 | 20 | – | – | – | – | – |
| CCOC(=O)c1nn(C(=O)c2cccc(C)c2)c2ccc(NC(=O)C3CC3)cc12 | 12 | 370 | inactive | – | 160 | inhibition [9]: Active; inhibition [10]: Active; inhibition [2]: inactive; t1/2 [3]: 51.7 min; inhibition [11]: inactive |
| CCOC(=O)c1nn(C(=O)c2ccsc2)c2ccc(Br)cc12 | 260 | – | – | – | – | – |
| N#Cc1nn(C(=O)c2ccccc2)c2ccccc12 | 40 | – | – | – | – | – |

Reference: ChEMBL document CHEMBL2406965, “Optimization of N-benzoylindazole derivatives as inhibitors of human neutrophil elastase” (J Med Chem, 2013)
